Source: PubChem (several laboratories)
CHT block = inhibitors of human choline transporter CHT; 310,000 compounds, 0.86% hits; B-score at 10 µM; CHT-expressing cells, membrane potential dye, choline response; stronger effect = lower value;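 active means B-score over 3 SD under the library average, and starting fluorescence ratio not unusually high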;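 further: choline stimulus applied at its EC90 after an EC20 pre-addition; B-score computed on integrated fluorescence ratio after choline addition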
Target sequence (Q9GZV3 whole entry, looked up): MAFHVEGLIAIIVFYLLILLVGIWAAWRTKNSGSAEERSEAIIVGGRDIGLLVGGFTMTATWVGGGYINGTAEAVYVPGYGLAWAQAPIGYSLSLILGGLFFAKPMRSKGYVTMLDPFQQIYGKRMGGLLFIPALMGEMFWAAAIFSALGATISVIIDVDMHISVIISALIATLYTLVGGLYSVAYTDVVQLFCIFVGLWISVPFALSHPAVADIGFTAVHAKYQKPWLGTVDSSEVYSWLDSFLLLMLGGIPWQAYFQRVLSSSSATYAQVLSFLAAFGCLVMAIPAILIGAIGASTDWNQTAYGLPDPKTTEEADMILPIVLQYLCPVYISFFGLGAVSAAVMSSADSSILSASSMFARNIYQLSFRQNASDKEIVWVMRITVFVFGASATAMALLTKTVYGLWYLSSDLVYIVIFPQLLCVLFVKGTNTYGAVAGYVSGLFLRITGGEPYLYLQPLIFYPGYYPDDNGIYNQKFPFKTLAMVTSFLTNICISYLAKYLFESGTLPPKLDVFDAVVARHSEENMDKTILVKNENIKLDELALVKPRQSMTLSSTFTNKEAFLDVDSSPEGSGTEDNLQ
Lipid droplet = inhibitors of hepatocyte lipid droplet formation, primary screen, imaging, high-throughput imaging, BODIPY stain; AML12 mouse hepatocytes, oleate lipid droplets; inhibition, % at 6.5 µM; 240,000 compounds, 0.4% hits;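 active means lipid droplet intensity inhibited by at least 50%, with more than 500 cells counted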
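material = mouse AML12 hepatocyte cell line, fixed after treatment | also added = 100 µM oleic acid challenge | doses = compound at 6.5 µM only | schedule = overnight exposure | technique = Image-based BODIPY and DAPI two-channel analysis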
HSF-1 act = HSF-1 activators, primary screen, NIH3T3-HGL cells, MG132 stress, luminescence, single point; NIH3T3-HGL HSF-1 luciferase reporter, 8 h; 100% = twice DMSO control signal; 300,000 compounds, 1.7% hits; activation, % at 9 µM;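 active means mean replicate activation of at least 50% with a set share of replicates each reaching 50%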
CHT PAM = CHT positive allosteric modulators, primary screen, cell-based, membrane potential dye, choline EC20 | AID 488977, 2010 | CHT-expressing cells; stronger effect = higher value; LV-AA mutant CHT in HEK293 cells | B-score at 10 µM | 310,000 compounds, 0.49% hits;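 active means initial fluorescence not abnormally high and integrated response B-score, plate-corrected, over 3 SD above library mean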
PHOSPHO1 inh = PubChem AID 1565; Phosphoethanolamine/phosphocholine phosphatase (Homo sapiens), Q8TCT1; recombinant PHOSPHO1, absorbance phosphatase assay; inhibition, % at 13.3 µM; 290,000 compounds, 1.1% hits; in the data active means inhibition above about 60%
HSF1 inh = HSF1 inhibitors in luciferase reporter cells, primary screen, cell-based, NIH3T3, luminescence; NIH3T3-HGL HSE-luciferase, MG132-induced, luminescence 8 h; stronger effect = lower value; activity change, negative = inhibition, % at 7.5 µM (by protocol); 300,000 compounds, 0.77% hits; AID 2098, 2009;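 active means more than half of replicate wells show activity change below -50%, luminescence cut by over half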;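 further: luciferase reports HSF-1 transcriptional activity via heat shock element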
Hits are given with their value; i = inactive; nt = no result given. Most compounds without a hit are left out; they make up all but 4.9% or so of the library.

SMILES	CHT block	Lipid droplet	HSF-1 act	CHT PAM	PHOSPHO1 inh	HSF1 inh
Cc1nc2c(-c3ccc(F)cc3)cnn2c(N)c1-c1ccccc1	i	i	i	i	i	-80.8
Cc1ccc(N=Cc2ccc[nH]2)c(O)c1	i	i	i	i	i	-76
O=C(O)CSc1nc(-c2ccccc2)nc2c1oc1ccccc12	i	nt	i	i	i	-68
CC(=O)c1csc(CS(=O)(=O)c2ccccn2)n1	i	i	i	i	61.1	i
Cc1ccc2c(c1)N(Cc1cccc(Cl)c1)C(=O)c1cccnc1O2	i	i	i	i	i	i
Cc1ccccc1-n1c(=O)cc(N2CCc3ccccc32)[nH]c1=O	i	i	i	i	i	-78.9
O=C(/C=C/c1cc([N+](=O)[O-])ccc1OC(F)F)Nc1ccc(OC(F)F)cc1	i	i	i	i	i	i
CCn1c(SCc2nc3ccccc3[nH]2)nnc1-c1cccs1	i	nt	i	i	i	i
O=C(COc1ccc(Br)cc1CO)Nc1ccccc1	i	nt	i	i	i	i
O=C(NCc1ccccn1)c1ccc(N2CCCC2)c([N+](=O)[O-])c1	i	i	i	i	62.9	i
Cc1ccc(N2C(=O)C3CC(c4ccccc4)=C4C5C=CC(C6C(=O)N(c7ccc(C)cc7)C(=O)C56)C4C3C2=O)cc1 (configuration not stated)	i	i	i	i	i	i
COc1cccc(-c2cccc(NC(=O)C3CCN(Cc4ccc(CO)o4)CC3)c2)c1	i	i	i	i	i	i
COc1ccc(C2=CC(=O)N(Nc3ccccc3)C2=O)cc1	i	i	72.5	i	i	i
c1ccc2sc(Nc3nc4cc5c(cc4s3)OCO5)nc2c1	i	i	75.7	i	i	i
CCN(CC)c1ccc(/C=C2/C(=O)N(c3ccc([N+](=O)[O-])cc3)N=C2N2CCOCC2)cc1	i	nt	92	i	i	i
CCOC(=O)COc1ccc2nsnc2c1	i	nt	i	i	i	i
COc1ccc(/C=C/C(=O)NCC2COc3ccccc3O2)cc1OC (configuration not stated)	i	i	i	i	i	i
CC(C)CN(/C=N/c1sc2c(c1C#N)CCCCC2)CC(C)C	i	i	i	i	i	i
CNC(=S)N1CCN(C(=O)c2ccco2)CC1	i	i	i	i	i	i
O=C(NCc1ccc2c(c1)OCO2)c1cccnc1Cl	i	i	i	i	i	i
Cc1nnc(NC(=O)CSc2ccc(-c3cccnc3)nn2)s1	i	i	i	i	i	i
Cc1ccc(CN2CCN(Cc3ccc(OC(C)C)cc3)CC2CCO)o1 (configuration not stated)	i	i	i	i	i	i
c1csc(-c2cc(N3CCCCC3)c3ccccc3n2)c1	i	i	i	i	i	i
COc1ccc(OCC(=O)Nc2ccc3c(c2)nc(CCN2CCCCC2)n3C)cc1	i	i	63	i	i	i
CCc1ccc(S(=O)(=O)NCc2cn3ccsc3n2)s1	i	i	i	i	i	i
SMILES	CHT block	Lipid droplet	HSF-1 act	CHT PAM	PHOSPHO1 inh	HSF1 inh
CCCN1/C(=C2/SC(=S)N(CC)C2=O)C=Cc2ccccc21	i	i	i	i	i	i
Cc1ccc(C2C(C#N)=C(N)Oc3n[nH]c(-c4cccs4)c32)s1 (configuration not stated)	i	nt	i	i	i	i
Cc1ccc(OCC(=O)NC(C)c2ccc(Cl)c(Cl)c2)c([N+](=O)[O-])n1 (configuration not stated)	i	i	i	i	i	i
CCCn1nc(NC(=O)CC(C)C)c2cc3ccccc3nc21	i	nt	i	i	69	i
COc1ccc(Cn2nnnc2C(c2cccnc2)N2CCN(c3ccc(O)cc3)CC2)cc1 (configuration not stated)	i	i	i	i	i	i
COc1ccc(CCNC(=O)CSc2nc3cc(Cl)ccc3o2)cc1OC	i	i	66	i	i	i
CC(C)C[C@H](NC(=O)C1(c2ccccc2)CCN(C(=O)[C@H]2CSCN2C(=O)OC(C)(C)C)CC1)C(=O)O	i	i	i	i	i	i
Cc1ccc(CNC(=O)c2ccc(CN3CCOCC3)cc2)cc1	i	nt	i	i	84	i
CCN(C(=O)c1cc2c(=O)[nH]c3ccc(C)cc3c2s1)c1ccccc1F	i	i	58	i	i	i
CCCCn1c(N)c(N(CCC(C)C)C(=O)c2cc(-c3ccco3)nc3ccccc23)c(=O)[nH]c1=O	i	i	i	i	i	i
C=CCNc1nc(-c2ccc(OC)cc2OC)cs1	i	nt	i	i	61	i
CC(=O)Nc1ccccc1OC(C)C(=O)N1CC(C)CC(C)C1 (configuration not stated)	i	i	113.6	i	i	i
CCOc1ccc2sc(NS(=O)(=O)c3ccc(OC)c(OC)c3)nc2c1	i	i	64	i	i	i
CNc1nc(SC(C)C(=O)Nc2ccc(Cl)c(Cl)c2)nc(N2CCOCC2)n1 (configuration not stated)	i	i	68	i	i	i
CCN(CC)C(=N)/C(C#N)=N/Nc1ccc(C)cc1	i	i	57	i	i	i
CC1CCc2c(nc3nc[nH]n3c2=O)C1 (configuration not stated)	i	i	i	i	i	i
COc1cccc(OCc2cc(C(=O)N(C)Cc3nc4ccccc4[nH]3)no2)c1	i	i	61	i	i	i
Cc1cccc(-n2ncc3c(NCc4cccs4)ncnc32)c1	i	i	i	i	i	i
Cc1cc(=O)[nH]c(N/N=C/c2sccc2C)n1	i	i	i	i	i	i
COc1ccc(C)cc1-n1c(SCC(=O)Nc2cccc(C(=O)O)c2)nc2ccccc2c1=O	i	i	74.8	i	i	i
Oc1ccc(O)c(Cc2nc3ccccc3s2)c1	i	i	69.2	i	i	i
CCCC(=O)N=C1SC2CS(=O)(=O)CC2N1c1ccc(C(C)=O)cc1 (configuration not stated)	i	nt	i	i	i	i
COCCCn1c(-c2ccco2)nc2ccccc2c1=O	i	nt	i	i	i	-68
Cc1ccccc1C(=O)N1CCN(c2ncccn2)CC1	i	i	i	i	i	i
